System: HEK-293T
Assay: Multiplex assay against HEK293T
Type: toxicity, cell-based
Conditions: human
Outline: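 Per cents of healthy-nucleus cells form the tubulin, mitochondrial-mass and membrane-permeability phenotype values. Live cells were stained at seeding with Hoechst33342, BioTracker Green Microtubule Cytoskeleton Dye, MitoTracker Red and Annexin V Alexa Fluor 680. After compound addition they were imaged on a CQ1 microscope at 37°C and 5% CO2, and CellPathfinder machine-learning gating split them into Hoechst high-intensity objects or normal cells, normal cells into healthy, pyknosed or fragmented nuclei, and pyknosed cells into mitotic or apoptotic.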

[1] = 12 h, 1 µM, compound concentration 1 uM, replicate 1
[2] = 12 h, 1 µM, compound concentration 1 uM, replicate 2
[3] = 12 h, 10 µM, compound concentration 10 uM, replicate 1
[4] = 12 h, 10 µM, compound concentration 10 uM, replicate 2
[5] = 24 h, 1 µM, compound concentration 1 uM, replicate 1
[6] = 24 h, 1 µM, compound concentration 1 uM, replicate 2
[7] = 24 h, 10 µM, compound concentration 10 uM, replicate 1
[8] = 24 h, 10 µM, compound concentration 10 uM, replicate 2
[9] = 48 h, 1 µM, compound concentration 1 uM, replicate 1
[10] = 48 h, 1 µM, compound concentration 1 uM, replicate 2
[11] = 48 h, 10 µM, compound concentration 10 uM, replicate 1
[12] = 48 h, 10 µM, compound concentration 10 uM, replicate 2

C[C@@H]1CC(=O)Nc2cccc(-c3ccc4c(c3)c(-c3cnn(C)c3)nn4C)c2N1
Population Apoptotic (%) [1]: 36%
Population Fragmented Nuclei (%) [1]: 7%
Population Healthy Nuclei (%) [1]: 76%
Population Hoechst High Intensity Objects (%) [1]: 7%
Population Membrane Permeable-Phenotype (%) [1]: 0%
Population Mitochondria Different-Phenotype (%) [1]: 51%
Population Mitotic Cells (%) [1]: 63%
Population Normal (%) [1]: 92%
Population Pyknosed Nuclei (%) [1]: 16%
Population Tubulin-Different-Phenotype (%) [1]: 39%
Total Cell Count [1]: 305
Population Apoptotic (%) [2]: 60%
Population Fragmented Nuclei (%) [2]: 5%
Population Healthy Nuclei (%) [2]: 77%
Population Mitochondria Different-Phenotype (%) [2]: 65%
Population Mitotic Cells (%) [2]: 39%
Population Tubulin-Different-Phenotype (%) [2]: 26%
Total Cell Count [2]: 349
Population Apoptotic (%) [3]: 49%
Population Fragmented Nuclei (%) [3]: 8%
Population Healthy Nuclei (%) [3]: 74%
Population Hoechst High Intensity Objects (%) [3]: 5%
Population Membrane Permeable-Phenotype (%) [3]: 0%
Population Mitochondria Different-Phenotype (%) [3]: 72%
Population Mitotic Cells (%) [3]: 50%
Population Normal (%) [3]: 94%
Population Pyknosed Nuclei (%) [3]: 17%
Population Tubulin-Different-Phenotype (%) [3]: 62%
Total Cell Count [3]: 384
Population Apoptotic (%) [4]: 38%
Population Fragmented Nuclei (%) [4]: 5%
Population Healthy Nuclei (%) [4]: 77%
Population Hoechst High Intensity Objects (%) [4]: 12%
Population Mitochondria Different-Phenotype (%) [4]: 86%
Population Mitotic Cells (%) [4]: 62%
Population Normal (%) [4]: 87%
Population Pyknosed Nuclei (%) [4]: 16%
Population Tubulin-Different-Phenotype (%) [4]: 56%
Total Cell Count [4]: 345
Population Apoptotic (%) [5]: 38%
Population Fragmented Nuclei (%) [5]: 10%
Population Healthy Nuclei (%) [5]: 74%
Population Hoechst High Intensity Objects (%) [5]: 7%
Population Membrane Permeable-Phenotype (%) [5]: 0%
Population Mitochondria Different-Phenotype (%) [5]: 37%
Population Mitotic Cells (%) [5]: 61%
Population Normal (%) [5]: 92%
Population Pyknosed Nuclei (%) [5]: 14%
Population Tubulin-Different-Phenotype (%) [5]: 20%
Total Cell Count [5]: 395
Population Apoptotic (%) [6]: 50%
Population Fragmented Nuclei (%) [6]: 8%
Population Healthy Nuclei (%) [6]: 79%
Population Hoechst High Intensity Objects (%) [6]: 6%
Population Mitochondria Different-Phenotype (%) [6]: 48%
Population Mitotic Cells (%) [6]: 50%
Population Normal (%) [6]: 93%
Population Pyknosed Nuclei (%) [6]: 11%
Population Tubulin-Different-Phenotype (%) [6]: 16%
Total Cell Count [6]: 422
Population Apoptotic (%) [7]: 43%
Population Fragmented Nuclei (%) [7]: 9%
Population Healthy Nuclei (%) [7]: 76%
Population Hoechst High Intensity Objects (%) [7]: 2%
Population Membrane Permeable-Phenotype (%) [7]: 0%
Population Mitochondria Different-Phenotype (%) [7]: 62%
Population Mitotic Cells (%) [7]: 56%
Population Normal (%) [7]: 97%
Population Pyknosed Nuclei (%) [7]: 13%
Population Tubulin-Different-Phenotype (%) [7]: 37%
Total Cell Count [7]: 472
Population Apoptotic (%) [8]: 57%
Population Fragmented Nuclei (%) [8]: 8%
Population Healthy Nuclei (%) [8]: 72%
Population Hoechst High Intensity Objects (%) [8]: 5%
Population Mitochondria Different-Phenotype (%) [8]: 68%
Population Mitotic Cells (%) [8]: 42%
Population Normal (%) [8]: 94%
Population Pyknosed Nuclei (%) [8]: 19%
Population Tubulin-Different-Phenotype (%) [8]: 28%
Total Cell Count [8]: 381
Population Apoptotic (%) [9]: 33%
Population Fragmented Nuclei (%) [9]: 11%
Population Healthy Nuclei (%) [9]: 80%
Population Hoechst High Intensity Objects (%) [9]: 1%
Population Membrane Permeable-Phenotype (%) [9]: 0%
Population Mitochondria Different-Phenotype (%) [9]: 23%
Population Mitotic Cells (%) [9]: 66%
Population Normal (%) [9]: 98%
Population Pyknosed Nuclei (%) [9]: 7%
Population Tubulin-Different-Phenotype (%) [9]: 13%
Total Cell Count [9]: 627
Population Apoptotic (%) [10]: 30%
Population Fragmented Nuclei (%) [10]: 9%
Population Healthy Nuclei (%) [10]: 81%
Population Hoechst High Intensity Objects (%) [10]: 2%
Population Mitochondria Different-Phenotype (%) [10]: 30%
Population Mitotic Cells (%) [10]: 69%
Population Normal (%) [10]: 97%
Population Pyknosed Nuclei (%) [10]: 9%
Total Cell Count [10]: 593
Population Apoptotic (%) [11]: 43%
Population Fragmented Nuclei (%) [11]: 13%
Population Healthy Nuclei (%) [11]: 80%
Population Hoechst High Intensity Objects (%) [11]: 4%
Population Membrane Permeable-Phenotype (%) [11]: 0%
Population Mitochondria Different-Phenotype (%) [11]: 44%
Population Mitotic Cells (%) [11]: 56%
Population Normal (%) [11]: 95%
Population Pyknosed Nuclei (%) [11]: 6%
Population Tubulin-Different-Phenotype (%) [11]: 16%
Total Cell Count [11]: 636
Population Apoptotic (%) [12]: 42%
Population Fragmented Nuclei (%) [12]: 12%
Population Healthy Nuclei (%) [12]: 78%
Population Hoechst High Intensity Objects (%) [12]: 2%
Population Mitochondria Different-Phenotype (%) [12]: 53%
Population Mitotic Cells (%) [12]: 57%
Population Normal (%) [12]: 97%
Population Pyknosed Nuclei (%) [12]: 9%
Population Tubulin-Different-Phenotype (%) [12]: 20%
Total Cell Count [12]: 521

O=C(Nc1cc(-c2ccccc2)nn1-c1ccccc1F)c1ccc([N+](=O)[O-])cc1
Population Apoptotic (%) [1]: 33%
Population Fragmented Nuclei (%) [1]: 7%
Population Healthy Nuclei (%) [1]: 78%
Population Hoechst High Intensity Objects (%) [1]: 9%
Population Membrane Permeable-Phenotype (%) [1]: 0%
Population Mitochondria Different-Phenotype (%) [1]: 31%
Population Mitotic Cells (%) [1]: 66%
Population Normal (%) [1]: 90%
Population Pyknosed Nuclei (%) [1]: 13%
Population Tubulin-Different-Phenotype (%) [1]: 19%
Total Cell Count [1]: 402
Population Apoptotic (%) [2]: 37%
Population Fragmented Nuclei (%) [2]: 6%
Population Healthy Nuclei (%) [2]: 83%
Population Hoechst High Intensity Objects (%) [2]: 6%
Population Mitochondria Different-Phenotype (%) [2]: 48%
Population Mitotic Cells (%) [2]: 62%
Population Normal (%) [2]: 94%
Population Pyknosed Nuclei (%) [2]: 9%
Total Cell Count [2]: 417
Population Apoptotic (%) [3]: 37%
Population Fragmented Nuclei (%) [3]: 10%
Population Healthy Nuclei (%) [3]: 71%
Population Hoechst High Intensity Objects (%) [3]: 5%
Population Membrane Permeable-Phenotype (%) [3]: 0%
Population Mitochondria Different-Phenotype (%) [3]: 41%
Population Mitotic Cells (%) [3]: 62%
Population Normal (%) [3]: 94%
Population Pyknosed Nuclei (%) [3]: 17%
Population Tubulin-Different-Phenotype (%) [3]: 40%
Total Cell Count [3]: 342
Population Apoptotic (%) [4]: 44%
Population Fragmented Nuclei (%) [4]: 6%
Population Healthy Nuclei (%) [4]: 73%
Population Hoechst High Intensity Objects (%) [4]: 6%
Population Mitochondria Different-Phenotype (%) [4]: 65%
Population Mitotic Cells (%) [4]: 55%
Population Normal (%) [4]: 93%
Population Pyknosed Nuclei (%) [4]: 20%
Population Tubulin-Different-Phenotype (%) [4]: 45%
Total Cell Count [4]: 367
Population Apoptotic (%) [5]: 33%
Population Fragmented Nuclei (%) [5]: 8%
Population Healthy Nuclei (%) [5]: 78%
Population Hoechst High Intensity Objects (%) [5]: 4%
Population Membrane Permeable-Phenotype (%) [5]: 0%
Population Mitochondria Different-Phenotype (%) [5]: 21%
Population Mitotic Cells (%) [5]: 66%
Population Normal (%) [5]: 95%
Population Pyknosed Nuclei (%) [5]: 12%
Population Tubulin-Different-Phenotype (%) [5]: 17%
Total Cell Count [5]: 481
Population Apoptotic (%) [6]: 35%
Population Fragmented Nuclei (%) [6]: 12%
Population Membrane Permeable-Phenotype (%) [6]: 1%
Population Mitochondria Different-Phenotype (%) [6]: 31%
Population Mitotic Cells (%) [6]: 64%
Population Pyknosed Nuclei (%) [6]: 8%
Population Tubulin-Different-Phenotype (%) [6]: 16%
Total Cell Count [6]: 530
Population Apoptotic (%) [7]: 15%
Population Fragmented Nuclei (%) [7]: 9%
Population Healthy Nuclei (%) [7]: 77%
Population Hoechst High Intensity Objects (%) [7]: 2%
Population Membrane Permeable-Phenotype (%) [7]: 0%
Population Mitochondria Different-Phenotype (%) [7]: 35%
Population Mitotic Cells (%) [7]: 84%
Population Normal (%) [7]: 97%
Population Pyknosed Nuclei (%) [7]: 13%
Population Tubulin-Different-Phenotype (%) [7]: 35%
Total Cell Count [7]: 434
Population Apoptotic (%) [8]: 22%
Population Fragmented Nuclei (%) [8]: 7%
Population Healthy Nuclei (%) [8]: 83%
Population Hoechst High Intensity Objects (%) [8]: 3%
Population Mitochondria Different-Phenotype (%) [8]: 47%
Population Mitotic Cells (%) [8]: 77%
Population Normal (%) [8]: 96%
Population Pyknosed Nuclei (%) [8]: 8%
Population Tubulin-Different-Phenotype (%) [8]: 33%
Total Cell Count [8]: 482
Population Apoptotic (%) [9]: 17%
Population Fragmented Nuclei (%) [9]: 13%
Population Healthy Nuclei (%) [9]: 79%
Population Hoechst High Intensity Objects (%) [9]: 3%
Population Membrane Permeable-Phenotype (%) [9]: 2%
Population Mitochondria Different-Phenotype (%) [9]: 14%
Population Mitotic Cells (%) [9]: 82%
Population Normal (%) [9]: 96%
Population Pyknosed Nuclei (%) [9]: 7%
Population Tubulin-Different-Phenotype (%) [9]: 9%
Total Cell Count [9]: 893
Population Apoptotic (%) [10]: 33%
Population Fragmented Nuclei (%) [10]: 17%
Population Healthy Nuclei (%) [10]: 74%
Population Hoechst High Intensity Objects (%) [10]: 2%
Population Mitochondria Different-Phenotype (%) [10]: 15%
Population Mitotic Cells (%) [10]: 66%
Population Normal (%) [10]: 97%
Population Tubulin-Different-Phenotype (%) [10]: 11%
Total Cell Count [10]: 799
Population Apoptotic (%) [11]: 22%
Population Fragmented Nuclei (%) [11]: 12%
Population Healthy Nuclei (%) [11]: 77%
Population Hoechst High Intensity Objects (%) [11]: 2%
Population Membrane Permeable-Phenotype (%) [11]: 2%
Population Mitochondria Different-Phenotype (%) [11]: 19%
Population Mitotic Cells (%) [11]: 77%
Population Normal (%) [11]: 97%
Population Pyknosed Nuclei (%) [11]: 9%
Population Tubulin-Different-Phenotype (%) [11]: 23%
Total Cell Count [11]: 671
Population Apoptotic (%) [12]: 20%
Population Fragmented Nuclei (%) [12]: 15%
Population Hoechst High Intensity Objects (%) [12]: 3%
Population Membrane Permeable-Phenotype (%) [12]: 1%
Population Mitochondria Different-Phenotype (%) [12]: 27%
Population Mitotic Cells (%) [12]: 79%
Population Normal (%) [12]: 96%
Population Pyknosed Nuclei (%) [12]: 6%
Population Tubulin-Different-Phenotype (%) [12]: 26%
Total Cell Count [12]: 666

From ChEMBL document CHEMBL5058577, “EUbOPEN Chemogenomics Library 2 (Multiplex)” (2022)
